The results in this text go back to PubChem BioAssay.

Activity calls are given as the source filed them.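 The calls were made as follows, unless noted: active = duplicate-averaged activation above buffer control mean plus 5 SD of those controls; inactive = the rest.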

Sequence of Potassium voltage-gated channel subfamily KQT member 1 (Homo sapiens) (P51787 whole entry, looked up): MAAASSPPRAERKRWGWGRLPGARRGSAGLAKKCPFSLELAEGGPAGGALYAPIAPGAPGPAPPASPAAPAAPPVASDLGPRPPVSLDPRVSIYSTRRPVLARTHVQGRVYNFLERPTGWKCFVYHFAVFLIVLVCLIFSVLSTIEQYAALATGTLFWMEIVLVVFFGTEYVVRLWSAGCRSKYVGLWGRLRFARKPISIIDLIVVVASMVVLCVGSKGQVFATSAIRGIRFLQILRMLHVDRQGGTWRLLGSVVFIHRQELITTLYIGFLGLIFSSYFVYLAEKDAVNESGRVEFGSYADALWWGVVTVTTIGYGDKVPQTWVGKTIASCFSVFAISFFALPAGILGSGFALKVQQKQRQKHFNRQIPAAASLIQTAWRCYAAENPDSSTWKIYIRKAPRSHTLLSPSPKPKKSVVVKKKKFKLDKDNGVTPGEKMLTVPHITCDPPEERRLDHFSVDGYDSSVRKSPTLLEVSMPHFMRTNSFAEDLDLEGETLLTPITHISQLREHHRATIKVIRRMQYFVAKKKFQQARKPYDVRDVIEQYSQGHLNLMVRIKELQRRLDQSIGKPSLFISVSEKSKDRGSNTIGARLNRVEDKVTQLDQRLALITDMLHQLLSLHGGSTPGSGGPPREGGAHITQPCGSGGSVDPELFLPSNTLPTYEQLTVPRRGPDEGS

System in one experiment: not listed separately
Kind of experiment: thallium flux activation in parental CHO cells, counter-screen for KCNQ1 potentiator project (AID 493006). To be noted: parental CHO-K1 cells, FluxOR thallium flux, at 10 µM; stronger effect = higher value. The method in brief: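 Benchmarks – buffer and R-L3 controls · Assay system – untransfected host CHO-K1 cells with FluxOR thallium dye · Measure – fluorescence change ratio scaled 0% buffer, 100% R-L3 · Technique – kinetic thallium-flux fluorescence · Timing – overnight 37 °C plating, 90 min RT dye, 20 min compound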
In the case of `COc1cccc(-c2nc(=S)c3c(o2)CCCC3)c1`, the result was inactive.
Consider `CCOC(=O)c1c(C)[nH]sc1=S`, for which the outcome was inactive.
Same read-out and setting: the same measure for `CC(Sc1nncs1)C(=O)NC1CCCCC1C` (stereo not given): “inactive”; for `Cc1ccc(NC(=S)NC(=O)c2ccc(-c3ccccc3)cc2)c(C)c1`: “inactive”; for `O=C(Nc1nnc(-c2ccccc2)o1)c1cc(Cl)sc1Cl`: “inactive”.
Turning to `CC(=O)c1cccc(OCc2cc(C(=O)N(C)C(C)c3ccccn3)no2)c1` (stereo not given), the result was inactive.
On the same count and under the same terms, the same measure for `NC(=O)c1ccsc1NC(=O)COC(=O)Cc1ccsc1`: “inactive”; for `Cc1cc(-c2cccnc2)c(C#N)c(SCC#N)n1`: “inactive”; for `CC(c1ccccc1)c1nnc(N)s1` (stereo not given): “inactive”.
Regarding `CCOc1ccc(OCCCN(C)C)cc1`, the outcome was inactive.
Same read-out and setting: to `CCOc1cc(CN2CCOCC2)cc(C(C)=O)c1` belongs “inactive”; to `O=C(CSc1nnc(-c2ccco2)o1)Nc1cccc([N+](=O)[O-])c1`, “inactive”.
On the same count and under the same terms, to `CC1(C)CC(Nc2ccc(Nc3ccccc3)cc2)CC(C)(C)N1` belongs “inactive”; to `O=C(c1ccc(-c2ccccc2)cc1)C1CCCN(C(=O)Cn2cncn2)C1` (stereo not given), “inactive”.
The same measure, in the same setting: the same measure for `O=C(NC(=S)Nc1ccccc1N1CCCC1)c1ccc(-c2cccc([N+](=O)[O-])c2)o1`: “inactive”; for `CC1(c2ccc(OC(F)F)cc2)NC(=O)N(CC(=O)Nc2ccc3c(c2)OCO3)C1=O` (stereo not given): “inactive”; for `Cn1c(SCC(=O)NC2CC2)nnc1-c1cccs1`: “inactive”.
`C/C(=N\Nc1cccc2cccnc12)c1ccc[nH]1`: the result was inactive.
Take `CC1Oc2ccccc2N(CC(=O)N2CCCCCC2)C1=O` (stereo not given): the outcome was inactive.
Same read-out and setting: to `CCCOc1ccc(C(=O)NNC(=S)NC(=O)c2cc(-c3ccc(Cl)cc3)nc3ccccc23)cc1` belongs “inactive”; to `S=c1[nH]nc(-c2ccco2)n1/N=C/c1ccc(Br)s1`, “inactive”.
The same measure, in the same setting: to `CCCN(CCC)Cc1c(C(=O)N/N=C/C(C)=C\c2ccco2)nnn1-c1nonc1N` belongs “inactive”.
Same read-out and setting: the same measure for `CCCCCCCCN1[C@@H](CC(C)=O)c2cc(C(F)(F)F)ccc2S1(=O)=O`: “inactive”; for `S=c1nc[nH]c2c1[nH]c1ccc(Cl)cc12`: “inactive”; for `CCn1c(CN2CCN(c3ccc(OC)cc3)CC2)nc2cc(S(=O)(=O)N(C)C)ccc21`: “inactive”.
Turning to `O=C(NC(=S)Nc1cccc(Cl)c1N1CCCCC1)c1cccs1`, the outcome was inactive.
With `CC(NC(=O)c1ccccc1Cl)C1CC2CCC1C2` (stereo not given), the outcome was inactive.
On the same count and under the same terms, the same measure for `CCN(c1ccccc1)S(=O)(=O)c1ccc(NC(=S)NC(=O)c2ccc(Br)o2)cc1`: “inactive”.
On to `CCC(C)NCC(=O)Nc1sc2c(c1C(N)=O)CCC2` (stereo not given), for which the result was inactive.
On to `Cn1cccc1C(=O)NNC(=O)COc1ccccc1F`, for which the outcome was inactive.
Still for that read-out and setting: the same measure for `CCCOc1ccc(C(=O)NNC(=S)NC(=O)CC)cc1`: “inactive”.
On the same count and under the same terms, to `CN(C)CCNc1nc2sc3c(c2c(=O)n1CCc1ccccc1)CCCCC3` belongs “inactive”; to `COc1ccc(CCNC(=O)CCOc2cc(C)ccc2C)cc1OC`, “inactive”.
The same measure, in the same setting: to `Cc1cc(/C=N/NC(=O)C(O)(c2ccccc2)c2ccccc2)c(C)n1-c1ccccc1` belongs “inactive”.
As to `O=C(NCC(c1cccs1)N1CCOCC1)C1CCN(S(=O)(=O)c2cccc(C(F)(F)F)c2)CC1` (stereo not given), the result was inactive.
For the compound `CCN1CCN(c2ccc(S(=O)(=O)N3CCCC3)cn2)CC1`, the outcome was inactive.
On the same count and under the same terms, the same measure for `COc1ccccc1C(=O)NNC(=O)C(=O)NC(C)C`: “inactive”; for `Cc1ccc(-c2nnc(SCC(=O)N/N=C/c3ccccc3C(=O)O)n2-c2ccc(Cl)cc2)cc1`: “inactive”.
For the compound `Cc1ccc(S(=O)(=O)/N=C(\N)Nc2nc(C)c3ccccc3n2)cc1`, the outcome was inactive.
For `CCCCS(=O)(=O)/C=C\C=C/S(=O)(=O)CCCC`, the outcome was inactive.

A further experiment deals with Potassium voltage-gated channel subfamily KQT member 1 (Homo sapiens) (UniProt P51787). Kind of experiment: KCNQ1 potassium channel potentiators, confirmation, FluxOR thallium flux, CHO cells, duplicates (AID 493007;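 active = potentiation averaged over duplicate wells exceeding buffer-only control mean by more than 3 SD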;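 as to outcome: cells depolarized by a potassium plus thallium sulfate stimulus after compound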). To be noted: KCNQ1 cell line, FluxOR thallium flux fluorescence, at 10 µM; stronger effect = higher value, % of reference activator effect, buffer zero. The essentials:
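Material: CHO cells stably expressing the KCNQ1 potassium channel / Times: dye 90 min then compound 20 min, both at room temperature / Detection: kinetic thallium influx fluorescence with FluxOR dye, 10 s baseline, 110 s post-stimulus / Benchmarks: buffer-only wells as 0% and R-L3 activator as 100% / Replicates: each compound tested in duplicate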
Consider `COc1cccc(-c2nc(=S)c3c(o2)CCCC3)c1`, for which the result was inactive.
As for `CCOC(=O)c1c(C)[nH]sc1=S`, the potentiation was 18% (active).
Regarding `CC(Sc1nncs1)C(=O)NC1CCCCC1C` (stereo not given), the outcome was inactive.
Same read-out and setting: the same measure for `Cc1ccc(NC(=S)NC(=O)c2ccc(-c3ccccc3)cc2)c(C)c1`: “inactive”; for `O=C(Nc1nnc(-c2ccccc2)o1)c1cc(Cl)sc1Cl`: “inactive”.
Still for that read-out and setting: the same measure for `CC(=O)c1cccc(OCc2cc(C(=O)N(C)C(C)c3ccccn3)no2)c1` (stereo not given): “inactive”.
On to `NC(=O)c1ccsc1NC(=O)COC(=O)Cc1ccsc1`, for which the potentiation is 182% (active).
With `Cc1cc(-c2cccnc2)c(C#N)c(SCC#N)n1`, the outcome was inactive.
Still for that read-out and setting: the same measure for `CC(c1ccccc1)c1nnc(N)s1` (stereo not given): “inactive”; for `CCOc1ccc(OCCCN(C)C)cc1`: “inactive”.
Turning to `CCOc1cc(CN2CCOCC2)cc(C(C)=O)c1`, the potentiation was 23.5% (active).
As to `O=C(CSc1nnc(-c2ccco2)o1)Nc1cccc([N+](=O)[O-])c1`, the outcome was inactive.
For `CC1(C)CC(Nc2ccc(Nc3ccccc3)cc2)CC(C)(C)N1`, the potentiation was 23.5% (active).
Turning to `O=C(c1ccc(-c2ccccc2)cc1)C1CCCN(C(=O)Cn2cncn2)C1` (stereo not given), the result was inactive.
On the same count and under the same terms, to `O=C(NC(=S)Nc1ccccc1N1CCCC1)c1ccc(-c2cccc([N+](=O)[O-])c2)o1` belongs “inactive”.
Still for that read-out and setting: the same measure for `CC1(c2ccc(OC(F)F)cc2)NC(=O)N(CC(=O)Nc2ccc3c(c2)OCO3)C1=O` (stereo not given): “inactive”; for `Cn1c(SCC(=O)NC2CC2)nnc1-c1cccs1`: “inactive”.
For the compound `C/C(=N\Nc1cccc2cccnc12)c1ccc[nH]1`, the potentiation was 30% (active).
For `CC1Oc2ccccc2N(CC(=O)N2CCCCCC2)C1=O` (stereo not given), the potentiation is 27.5% (active).
As for `CCCOc1ccc(C(=O)NNC(=S)NC(=O)c2cc(-c3ccc(Cl)cc3)nc3ccccc23)cc1`, the outcome was inactive.
Still for that read-out and setting: to `S=c1[nH]nc(-c2ccco2)n1/N=C/c1ccc(Br)s1` belongs “inactive”; to `CCCN(CCC)Cc1c(C(=O)N/N=C/C(C)=C\c2ccco2)nnn1-c1nonc1N`, “inactive”.
Consider `CCCCCCCCN1[C@@H](CC(C)=O)c2cc(C(F)(F)F)ccc2S1(=O)=O`, for which the potentiation was 60.5% (active).
With `S=c1nc[nH]c2c1[nH]c1ccc(Cl)cc12`, the outcome was inactive.
The same measure, in the same setting: to `CCn1c(CN2CCN(c3ccc(OC)cc3)CC2)nc2cc(S(=O)(=O)N(C)C)ccc21` belongs “inactive”.
As for `O=C(NC(=S)Nc1cccc(Cl)c1N1CCCCC1)c1cccs1`, the potentiation is 54% (active).
With `CC(NC(=O)c1ccccc1Cl)C1CC2CCC1C2` (stereo not given), the outcome was inactive.
For `CCN(c1ccccc1)S(=O)(=O)c1ccc(NC(=S)NC(=O)c2ccc(Br)o2)cc1`, the potentiation was 76% (active).
On to `CCC(C)NCC(=O)Nc1sc2c(c1C(N)=O)CCC2` (stereo not given), for which the outcome was inactive.
On the same count and under the same terms, the same measure for `Cn1cccc1C(=O)NNC(=O)COc1ccccc1F`: “inactive”; for `CCCOc1ccc(C(=O)NNC(=S)NC(=O)CC)cc1`: “inactive”.
With `CN(C)CCNc1nc2sc3c(c2c(=O)n1CCc1ccccc1)CCCCC3`, the potentiation is 19% (active).
For the compound `COc1ccc(CCNC(=O)CCOc2cc(C)ccc2C)cc1OC`, the result was inactive.
The same measure, in the same setting: the same measure for `Cc1cc(/C=N/NC(=O)C(O)(c2ccccc2)c2ccccc2)c(C)n1-c1ccccc1`: “inactive”.
The same measure, in the same setting: to `O=C(NCC(c1cccs1)N1CCOCC1)C1CCN(S(=O)(=O)c2cccc(C(F)(F)F)c2)CC1` (stereo not given) belongs “inactive”; to `CCN1CCN(c2ccc(S(=O)(=O)N3CCCC3)cn2)CC1`, “inactive”; to `COc1ccccc1C(=O)NNC(=O)C(=O)NC(C)C`, “inactive”.
Same read-out and setting: to `Cc1ccc(-c2nnc(SCC(=O)N/N=C/c3ccccc3C(=O)O)n2-c2ccc(Cl)cc2)cc1` belongs “inactive”; to `Cc1ccc(S(=O)(=O)/N=C(\N)Nc2nc(C)c3ccccc3n2)cc1`, “inactive”.
As to `CCCCS(=O)(=O)/C=C\C=C/S(=O)(=O)CCCC`, the result was inactive.
